Tn6 DDE FP = inhibitors of Tn6 peptide binding to human fibrin DD(E); P02675; Fibrin DD(E) TRITC-Tn6 fluorescence polarization displacement; inhibition, % at 8.3 µM; actives 0.21% (n = 370,000); AID 720509;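 active = inhibition above a per-campaign cutoff: mean of compounds within control limits plus 3 SD, cut at about 15% in these data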;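 also: 0% = median of all compound wells on the plate and 100% = blocking peptide control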
Tn7 DDE FP = disrupts Tn7 cyclic peptide binding to fibrin D-Dimer-E complex; P02675; FP displacement of FITC-Tn7 peptide from fibrin DD(E); 0% = median of compound wells per plate; inhibition, % at 8.3 µM; actives 0.13% (n = 370,000); AID 720508;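 active = inhibition above the mean of compounds falling within the control limits plus 3 SD of them, cut at about 14% in these data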;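 also: 0% = plate median of compound wells and 100% = 10 µM Aha-Tn7 peptide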
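Also added: labelled Tn7 tracer, 0.1 µM; Assay system: human fibrin DD(E) protein; Amount: 2 µM fibrin DD(E); Schedule: 10 min compound pre-incubation, 3 h probe incubation at room temperature; Repeats: one replicate per compound; Read-out basis: percent inhibition; Measured by: fluorescence polarization of the labelled Tn7 tracer.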
ARFGAP1 inhibitor = inhibitors of rat ARFGAP1; inhibition, % at 16.5 µM; Q62848; AID 651572; Arfgap1-stimulated ARF1 GTP hydrolysis, GDP FP detection; actives 0.26% (n = 360,000);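 active = inhibition above a per-plate limit, mean inhibition of low control wells plus 3 SD, cut at about 25% in these data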;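 also: 0% = DMSO wells with enzyme and 100% = wells lacking Arfgap1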
Target sequence (Q62848 1-136 limits assumed): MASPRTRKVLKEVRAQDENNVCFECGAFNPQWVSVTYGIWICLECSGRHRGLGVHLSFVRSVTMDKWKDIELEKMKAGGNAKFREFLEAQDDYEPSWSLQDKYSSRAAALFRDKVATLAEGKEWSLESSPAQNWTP
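Assay system: Rat Arfgap1 GAP domain (His6, aa 1-136), purified enzyme | Buffer or medium: HEPES 25 mM pH 7.5, NaCl 150 mM, MgCl2, DTT | Schedule: GTP hydrolysis reaction 2 h at 25 °C | Signal: FP of antibody-bound GDP Alexa 633 tracer, ex 620/em 688 nm | Measure: Percent inhibition of Arfgap1-stimulated GTP hydrolysis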
ASAP1 inh = inhibitors of human ASAP1 ArfGAP activity. Q9ULH1. ASAP1-stimulated ARF1 GTP hydrolysis, GDP FP detection. inhibition, % at 16.5 µM. actives 0.19% (n = 360,000). AID 624377; in the data active = inhibition above about 25%;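 also: 0% = vehicle with enzyme and substrate and 100% = no enzyme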
Target sequence (Q9ULH1 325-724 limits assumed): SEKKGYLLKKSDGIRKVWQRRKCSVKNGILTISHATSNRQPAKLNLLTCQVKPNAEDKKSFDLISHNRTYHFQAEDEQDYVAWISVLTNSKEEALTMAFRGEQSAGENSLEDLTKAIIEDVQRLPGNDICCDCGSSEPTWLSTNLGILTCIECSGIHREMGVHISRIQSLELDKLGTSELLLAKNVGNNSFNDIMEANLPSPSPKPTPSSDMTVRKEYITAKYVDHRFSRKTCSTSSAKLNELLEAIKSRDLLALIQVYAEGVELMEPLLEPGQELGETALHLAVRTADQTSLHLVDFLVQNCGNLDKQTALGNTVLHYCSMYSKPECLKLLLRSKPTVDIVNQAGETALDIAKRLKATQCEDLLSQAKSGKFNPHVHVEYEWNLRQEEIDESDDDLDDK
ARFGAP1 inh conf = confirmation of rat ARFGAP1 inhibitors; shares compounds with ARFGAP1 inhibitor; ARFGAP1-stimulated ARF1 GTP hydrolysis, GDP tracer FP; inhibition, % at 16.5 µM; actives 30% (n = 890); AID 651608;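 active = average inhibition over triplicates above the hit cutoff set in the earlier primary screen, cut at about 25% in these data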;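 also: 0% = Arfgap1 plus ARF1-GTP with DMSO and 100% = wells lacking Arfgap1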
DDE Tn7 confirm = DD(E)-Tn7 binding inhibition, FP confirmation. shares compounds with Tn7 DDE FP. FP displacement of TRITC-Tn7 peptide from DD(E); 0% set at plate's compound-well median. inhibition, % at 8.3 µM. actives 5% (n = 460). AID 720628;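 active = inhibition above the campaign cutoff, the mean of compounds within control limits plus 3 SD, cut at about 14% in these data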;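 also: 100% = median FP of high control wells holding Aha-Tn7 inhibitor peptide; displacers lower polarization since freed probe rises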
Tn7 DDE ctr = counter-screen for inhibitors of Tn7 peptide binding to fibrin DD(E) | shares compounds with Tn7 DDE FP | TRITC-Tn7 probe displacement, fluorescence polarization | inhibition, % at 8.3 µM | actives 3% (n = 460) | AID 720633;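 active = inhibition above the cutoff, the mean of compounds lying between the control bounds plus 3 SD of those compounds, cut at about 17% in these data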;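 also: 0% = median of compound sample wells and 100% = excess unlabeled Aha-Tn7 peptide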
DDE Tn6 FP ctr = counter-screen for inhibitors of Tn6 peptide binding to fibrin DD(E); shares compounds with Tn6 DDE FP; inhibition, % at 8.3 µM; actives 2% (n = 680); TRITC-Tn6 fluorescence polarization displacement; 0% = median of compound wells, not DMSO;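 active = inhibition above the mean of test compounds lying between the control limits plus 3 SD of those, cut at about 14% in these data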;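 also: 0% = median of compound wells and 100% = wells with Aha-Tn7 blocking peptide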
Tn6 DDE conf = confirmation of inhibitors of Tn6 binding to human fibrin DD(E); shares compounds with Tn6 DDE FP; FP displacement of TRITC-Tn6 peptide from DD(E); 0% = per-plate median of test wells; inhibition, % at 8.3 µM; actives 10% (n = 680); AID 720631;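 active = inhibition above the mean of compounds lying within the control limits plus 3 SD, cut at about 16% in these data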;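 also: 100% = high control wells holding a competing inhibitor peptide at 10 µM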
The depositor's hits bear a star; . = not tested or not shown; + = active, no number. Compounds with a hit are over-represented: about 0.74% of the library has one in this group of screens.

SMILES	Tn6 DDE FP	Tn7 DDE FP	ARFGAP1 inhibitor	ASAP1 inh	DDE Tn7 confirm	Tn7 DDE ctr	others
COc1ccccc1-n1c(-c2ccoc2)nc2ccccc2c1=O	-2.9	3.8	-7.7	-3.6	.	.
C[C@]12CCC3C(CC[C@H]4C[C@@H](O)CC[C@]34C)C1CC[C@@]2(O)C(F)(F)F (stereo partly drawn)	16.0*	3.2	-2.4	10.8	.	.	DDE Tn6 FP ctr=4.1;Tn6 DDE conf=3.6
C[C@]12C[C@@H](O)[C@H](O)CC1=CCC1C2CC[C@@]2(C)C1CC[C@@H]2O (stereo partly drawn)	-3.4	0.1	20.4	10.0	.	.
COP(=O)(OC)OC=C(Cl)Cl	-4.9	-4.7	2.1	-4.7	.	.
COC1C(C)OC(OC2CC(C)(O)Cc3cc4c(c(O)c32)C(=O)c2c(O)cc3c(c2C4=O)OC2OC3(C)C(O)C(N(C)C)C2O)C(OC)C1(C)OC (stereo not drawn)	88.0*	13.9*	3.1	4.3	-18.6	54.2*	DDE Tn6 FP ctr=-18.6;Tn6 DDE conf=54.2*
S=C(NCCc1ccccc1)N1Cc2ccc(Br)cc2-n2nncc2C1	-3.5	1.3	25.8*	2.0	.	.	ARFGAP1 inh conf=5.4
CCCCC12CNCC(C)(CNC1)C2=O	-3.4	17.3*	-7.4	2.1	-7.5	-13.1
CCN(CC)CCC(=O)O[C@H]1CC[C@]2(C)C3CC[C@@]4(C)C(CC[C@]4(C)O)C3CC[C@H]2C1 (stereo partly drawn)	0.0	3.8	-1.3	-10.2	.	.
CC1=NCCc2c1[nH]c1cc(O)ccc21	1.1	76.4*	10.5	-4.2	34.6*	-3.5
CCC1CN1P1(=O)OCC(C)([N+](=O)[O-])CO1 (stereo not drawn)	6.7	-8.2	1.3	-6.0	.	.
COc1ccccc1-n1c(-c2ccccc2Cl)nc2ccccc2c1=O	-1.2	16.0*	-5.4	-11.5	7.1	8.2
O=c1[nH]c(=S)n(C2CC2)c(O)c1C=Nc1cccc(C(F)(F)F)c1	2.2	14.5*	-4.7	-4.9	-4.8	-13.7
COc1ccc2c3c([nH]c2c1)C(C)=NCC3	-1.4	-2.7	-1.2	4.6	.	.
CCOC(=O)[C@]12Cc3c(cc(OC)c(OC)c3OC)[C@H]1N(C)C(=O)c1cc(OC)ccc12	1.6	14.6*	3.7	-2.9	10.6	6.4
CCOC(=O)C1CCCN(c2ccc([N+](=O)[O-])c3nonc23)C1 (stereo not drawn)	+	19.7*	-1.4	-19.9	-12.6	93.4*	DDE Tn6 FP ctr=-12.6;Tn6 DDE conf=93.4*
CC(CC(C#N)(c1ccccc1)c1ccccc1)N(C)C (stereo not drawn)	-3.5	5.2	-1.8	-0.9	.	.
COc1ccc2[nH]cc(CCNCc3cccnc3)c2c1	-9.4	-0.6	6.0	-4.6	.	.
C[C@H](Cc1ccc(OCC(=O)O)cc1)NC[C@H](O)c1cccc(Cl)c1	2.5	0.1	5.5	3.2	.	.
CC1CCCN(c2ccc(C(=O)N3CCC4(CC3)OCCO4)cc2[N+](=O)[O-])C1 (stereo not drawn)	-3.4	5.7	-5.0	3.1	.	.
CCC(C#N)(CC)P(=S)(c1ccccc1)c1ccccc1	15.7*	5.6	-3.9	-15.2	.	.	DDE Tn6 FP ctr=0.3;Tn6 DDE conf=-0.8
CCCCOc1nc2ccccc2c(=O)n1-c1ccccc1	4.3	15.3*	9.3	-10.3	6.3	-3.5
C[C@]12CCC3C(C(=O)C[C@H]4C[C@@H](O)CC[C@]34C)C1CCC2=O (stereo partly drawn)	-9.7	1.4	1.5	4.6	.	.
CC(C)NC1(c2ccccc2)CCCCC1	-2.1	0.0	-0.2	-0.3	.	.
Cc1ccc(/C=C2\C(=O)NC(=S)N(c3ccccc3F)C2=O)s1	19.6*	1.8	7.5	8.2	.	.	DDE Tn6 FP ctr=-4.8;Tn6 DDE conf=-29.4
COc1ccc2[nH]c(C)c(CCNCc3cccnc3)c2c1	6.2	18.4*	6.4	0.3	6.4	-3.3

Compound activity: PubChem BioAssay, The Scripps Research Institute Molecular Screening Center
